Experimental data published in ChEMBL document CHEMBL2390820, “3-Biphenylimidazo[1,2-a]pyridines or [1,2-b]pyridazines and analogues, novel Flaviviridae inhibitors” (Eur J Med Chem, 2013).
≈ marks a conversion by molar mass, not a printed value.

Assays:
Hepatitis C virus = assay: Antiviral activity against HCV genotype 1b infected in Huh5-2 cells assessed as inhibition of viral replication after 4 days by luciferase reporter gene assay; assay type: functional, organism-based, Hepacivirus hominis, Huh-5-2; settings: for EC50: Hepatitis C virus, genotype 1b, Huh-5-2, 96 h
How it was run: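 Huh 5-2 cells carrying the HCV subgenomic luciferase replicon were seeded at 5 × 10³/well with compound and incubated 4 days at 37 °C. Medium was removed and luciferase activity quantified. EC50 is the minimum concentration reducing replicon-driven luciferase signal by 50%.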

[1] = Selectivity index, ratio of CC50 for MDBK cells to EC50 for BVDV NADL infected in MDBK cells
How it was run: (§1)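 Selectivity index is the ratio of CC50 from the 3-day MTS/PMS proliferation assay to EC50 in the same cell line. For Huh 5-2 the EC50 is from the luciferase replicon assay; for MDBK it is from the MTS CPE assay.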

[2] = Cytotoxicity against MDBK cells assessed as growth inhibition after 3 days by MTS assay; assay type: cell-based, Bos taurus; settings: cattle
How it was run: (§2)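 MDBK or Huh 5-2 cells were seeded at 5 × 10³/well in MEM-FCS, with serial compound dilutions added 24 h later. Cells proliferated 3 days at 37 °C, then metabolic activity was read by MTS/PMS. CC50 is the concentration inhibiting proliferation of exponentially growing cells by 50%, by linear interpolation.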

[3] = Selectivity index, ratio of CC50 for Huh5-2 cells to EC50 for HCV genotype 1b infected in Huh5-2 cells; set-up: species or system Huh-5-2; how it was run: as §1
[4] = Antiviral activity against BVDV NADL infected in MDBK cells assessed as inhibition of virus-induced cytopathic effect formation after 5 days by MTS assay; assay type: functional, cell-based, Bovine viral diarrhea virus 1-NADL; settings: Bovine viral diarrhea virus isolates and strains, 120 h
How it was run: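 MDBK cells were seeded at 5 × 10³/well in MEM-FCS and held 24 h at 37 °C, 5% CO₂. Medium was replaced with 5-fold serial compound dilutions, then BVDV inoculum was added at MOI 2. CPE was read by MTS as OD at 490 nm. EC50 is the concentration giving 50% protection against virus-induced CPE, by linear interpolation.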

[5] = Cytotoxicity against human Huh5-2 cells assessed as growth inhibition after 3 days by MTS assay; assay type: cell-based, Huh-5-2; how it was run: as §2

| Structure (SMILES) | EC50 (Hepatitis C virus) [mg/L] | Ratio CC50/EC50 [1] | CC50 at 72 h [2] [mg/L] | Ratio CC50/EC50 [3] | EC50 [4] [mg/L] | CC50 at 72 h [5] [mg/L] | inhibition (INH) (Hepatitis C virus) [%] |
| --- | --- | --- | --- | --- | --- | --- | --- |
| COc1ccc(-c2cccc(-c3c(-c4ccc(F)cc4)nc4ccccn34)c2)cc1 | 1.63 (≈ 4.13 µM) | >36 | > 100 | 21.3 | 2.8 (≈ 7.1 µM) | 34.8 (≈ 88.2 µM) | – |
| c1ccc(-c2cccc(-c3c(-c4ccsc4)nc4ccc(-c5ccsc5)cn34)c2)cc1 | 64.5 (≈ 148 µM) | >15.2 | > 100 | >1.8 | 6.6 (≈ 15.2 µM) | > 115 | – |
| COc1ccccc1-c1nc2ccccn2c1-c1cccc(-c2ccc(O)cc2)c1 | 18.8 (≈ 47.9 µM) | >5.6 | > 100 | 2.3 | 17.7 (≈ 45.1 µM) | 43.8 (≈ 112 µM) | – |
| Fc1ccc(-c2nc3ccc(N4CCOCC4)cn3c2-c2ccc(-c3ccccc3)cc2)cc1 | 6.7 (≈ 14.9 µM) | >1 | > 50 | 2.3 | > 50 | 15.6 (≈ 34.7 µM) | – |
| Fc1ccc(-c2nc3ccc(-c4ccsc4)nn3c2-c2ccc(-c3ccccc3)cc2)cc1 | > 112 | >1 | > 50 | >1 | > 50 | > 112 | – |
| COc1ccccc1-c1nc2ccc(-c3ccsc3)nn2c1-c1cccc(-c2ccccc2O)c1 | 4.8 (≈ 10.1 µM) | 12 | 16.2 (≈ 34.1 µM) | >43 | 1.36 (≈ 2.86 µM) | > 205 | 60 |
| Fc1ccc(-c2nc3ccccn3c2-c2cccc(-c3ccoc3)c2)cc1 | 19.2 (≈ 54.2 µM) | 3.2 | 5.6 (≈ 15.8 µM) | 3.4 | 1.7 (≈ 4.8 µM) | 66.2 (≈ 187 µM) | – |
| CC(C)(C)c1nc2ccc(-c3ccsc3)nn2c1-c1cccc(-c2ccccc2)c1 | 22.7 (≈ 55.4 µM) | >2.6 | > 100 | 2.8 | 37.9 (≈ 92.5 µM) | 63.2 (≈ 154 µM) | – |
| Fc1ccc(-c2nc3ccc(-c4ccsc4)nn3c2-c2cccc(-c3ccccc3)c2)cc1 | 11.2 (≈ 25 µM) | 8 | 13 (≈ 29 µM) | 1.2 | 1.7 (≈ 3.8 µM) | 13.4 (≈ 29.9 µM) | – |
| c1ccc(-c2cccc(-c3cnc4ccc(-c5ccsc5)cn34)c2)cc1 | 89.5 (≈ 254 µM) | >1 | > 100 | >1.6 | > 100 | > 142 | – |
| Fc1ccc(-c2nc3ccc(N4CCOCC4)nn3c2-c2ccccc2-c2ccccc2)cc1 | 11.1 (≈ 24.6 µM) | 3 | 31 (≈ 68.8 µM) | 1 | 11 (≈ 24.4 µM) | 11.1 (≈ 24.6 µM) | – |
| CC(C)(C)c1nc2ccc(-c3ccsc3)cn2c1-c1cccc(-c2ccccc2)c1 | 42.5 (≈ 104 µM) | >1.6 | > 100 | >2.4 | 62.6 (≈ 153 µM) | > 123 | – |
| Fc1ccc(-c2nc3ccc(N4CCOCC4)cn3c2-c2cccc(-c3ccccc3)c2)cc1 | 6.7 (≈ 14.9 µM) | >1 | > 50 | 1.7 | > 50 | 11.1 (≈ 24.7 µM) | – |
| CC(C)(C)c1nc2ccc(-c3ccsc3)nn2c1-c1cccc(-c2ccoc2)c1 | 8.7 (≈ 21.8 µM) | 2.7 | 4.5 (≈ 11.3 µM) | 6.3 | 1.7 (≈ 4.26 µM) | 55.1 (≈ 138 µM) | – |
| COc1ccccc1-c1nc2ccc(-c3ccsc3)cn2c1-c1cccc(-c2ccccc2)c1 | 17.5 (≈ 38.2 µM) | >1.5 | > 100 | 3.3 | 68.6 (≈ 150 µM) | 56.8 (≈ 124 µM) | – |
| Fc1ccc(-c2nc3ccc(-c4ccccc4)nn3c2-c2cccc(-c3ccccc3)c2)cc1 | 11.3 (≈ 25.6 µM) | 20 | 25 (≈ 56.6 µM) | 1.4 | 1.23 (≈ 2.79 µM) | 15.9 (≈ 36 µM) | – |
| COc1cccc(-c2nc3ccc(-c4ccsc4)cn3c2-c2cccc(-c3ccccc3)c2)c1 | 52.4 (≈ 114 µM) | >6.7 | > 100 | 1.6 | 15 (≈ 32.7 µM) | 85.2 (≈ 186 µM) | – |
| COc1ccccc1-c1nc2ccc(-c3ccsc3)nn2c1-c1cccc(-c2ccccc2)c1 | 14.7 (≈ 32 µM) | 3.1 | 10.4 (≈ 22.6 µM) | 6.6 | 3.4 (≈ 7.4 µM) | 97.4 (≈ 212 µM) | – |
| Fc1ccc(-c2nc3ccc(-c4ccccc4)nn3c2-c2ccc(-c3ccccc3)cc2)cc1 | – | >1 | > 50 | – | > 50 | 45.3 (≈ 103 µM) | – |
| Fc1ccc(-c2nc3ccccn3c2-c2cccc(-c3ccc(Cl)cc3)c2)cc1 | 5.9 (≈ 14.8 µM) | 4.3 | 12.7 (≈ 31.8 µM) | 9.7 | 3 (≈ 7.52 µM) | 57.5 (≈ 144 µM) | – |
| Fc1ccc(-c2nc3ccc(N4CCOCC4)nn3c2-c2ccc(-c3ccccc3)cc2)cc1 | – | >1 | > 50 | – | > 50 | 33.3 (≈ 73.9 µM) | – |
| COc1cccc(-c2cccc(-c3c(-c4ccc(F)cc4)nc4ccccn34)c2)c1 | 4.3 (≈ 10.9 µM) | 3.7 | 11.5 (≈ 29.2 µM) | 11.8 | 3.1 (≈ 7.86 µM) | 50.2 (≈ 127 µM) | – |
| COc1ccccc1-c1nc2ccccn2c1-c1cccc(-c2ccccc2O)c1 | 48.9 (≈ 125 µM) | 1.9 | 14.4 (≈ 36.7 µM) | 2 | 7.55 (≈ 19.2 µM) | 95.8 (≈ 244 µM) | – |
| Fc1ccc(-c2nc3ccccn3c2-c2cccc(-c3ccsc3)c2)cc1 | 11.1 (≈ 30 µM) | 3 | 7 (≈ 18.9 µM) | 5.1 | 2.3 (≈ 6.21 µM) | 56.7 (≈ 153 µM) | – |
| Fc1ccc(-c2cccc(-c3c(-c4ccc(F)cc4)nc4ccccn34)c2)cc1 | 10.3 (≈ 26.9 µM) | 1.4 | 5.4 (≈ 14.1 µM) | 5.3 | 3.9 (≈ 10.2 µM) | 54.5 (≈ 143 µM) | – |
| COc1ccccc1-c1cccc(-c2c(-c3ccc(F)cc3)nc3ccccn23)c1 | 10.7 (≈ 27.1 µM) | 3.2 | 8.5 (≈ 21.5 µM) | 2.8 | 2.7 (≈ 6.84 µM) | 29.7 (≈ 75.3 µM) | – |
| CC(C)(C)c1nc2ccc(-c3ccsc3)nn2c1-c1cccc(-c2cccc(O)c2)c1 | 3.9 (≈ 9.16 µM) | >26.7 | > 100 | 5.2 | 3.7 (≈ 8.69 µM) | 20 (≈ 47 µM) | – |
| COc1ccc(-c2nc3ccc(-c4ccsc4)cn3c2-c2cccc(-c3ccccc3)c2)cc1 | 56.8 (≈ 124 µM) | >4.4 | > 100 | >1.9 | 22.7 (≈ 49.5 µM) | > 109 | – |
